Reference: ChEMBL document CHEMBL3585321, “Synthesis and antimicrobial activity of chloramphenicol-polyamine conjugates” (Bioorg Med Chem, 2015)
Calls of active or inactive are those of the source. The calls are words filed in the database; no cut-off is given here.

Legend:
[1] = Inhibition of Escherichia coli K-12 70S ribosome poly(U)-programmed ribosome (complex C) bearing tRNAPhe at E-site and Ac[3H]Phe-tRNA at P-site assessed as reduction in peptide bond formation using puromycin(S) substrate
Staphylococcus aureus [2] = experiment: Antibacterial activity against methicillin-resistant Staphylococcus aureus GRE2272 assessed as inhibition of bacterial growth; format: functional, organism-based
Staphylococcus aureus [3] = experiment: Antibacterial activity against methicillin-resistant Staphylococcus aureus GRE2372 assessed as inhibition of bacterial growth; format: functional, organism-based
Staphylococcus aureus [4] = experiment: Antibacterial activity against methicillin-resistant Staphylococcus aureus GRE2691 assessed as inhibition of bacterial growth; format: functional, organism-based
Staphylococcus aureus [5] = experiment: Antibacterial activity against wild type Staphylococcus aureus assessed as inhibition of bacterial growth at antibacterial IC50 level in presence of 10 times IC50 levels of putrescine; format: functional, organism-based
Outline: (§1)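 Cells started at A560 0.020 in M9 medium with drug at its own growth IC50, alone or with putrescine, spermidine or spermine at 10×IC50. Cultures run until the drug-free control reached A560 0.800. Growth given as percent of control optical density. At least three experiments, two replicates each, mean±SD, p<0.05.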

Staphylococcus aureus [6] = experiment: Antibacterial activity against wild type Staphylococcus aureus assessed as inhibition of bacterial growth at antibacterial IC50 level in presence of 10 times IC50 levels of spermine; format: functional, organism-based; outline: as §1
Staphylococcus aureus [7] = experiment: Antibacterial activity against wild type Staphylococcus aureus assessed as inhibition of bacterial growth at antibacterial IC50 level in presence of 10 times IC50 levels of spermidine; format: functional, organism-based; outline: as §1
Escherichia coli [8] = experiment: Antibacterial activity against wild type Escherichia coli K-12 assessed as inhibition of bacterial growth at antibacterial IC50 level in presence of 10 times IC50 levels of putrescine; format: functional, organism-based; outline: as §1
Escherichia coli [9] = experiment: Antibacterial activity against wild type Escherichia coli K-12 assessed as inhibition of bacterial growth at antibacterial IC50 level in presence of 10 times IC50 levels of spermine; format: functional, organism-based; outline: as §1
Escherichia coli [10] = experiment: Antibacterial activity against wild type Escherichia coli K-12 assessed as inhibition of bacterial growth at antibacterial IC50 level in presence of 10 times IC50 levels of spermidine; format: functional, organism-based; outline: as §1
Staphylococcus aureus [11] = experiment: Antibacterial activity against wild type Staphylococcus aureus assessed as inhibition of bacterial growth; format: functional, organism-based
Escherichia coli [12] = experiment: Antibacterial activity against Escherichia coli lacking chromosomal rrn alleles and containing pKK35 plasmids possessing 23S rRNA A2058G mutant assessed as inhibition of bacterial growth; format: functional, organism-based
Escherichia coli [13] = experiment: Antibacterial activity against wild type Escherichia coli K-12 assessed as inhibition of bacterial growth; format: functional, organism-based
Escherichia coli [14] = experiment: Antibacterial activity against Escherichia coli lacking chromosomal rrn alleles and containing pKK35 plasmids possessing 23S rRNA A2503C mutant assessed as inhibition of bacterial growth; format: functional, organism-based
Escherichia coli [15] = experiment: Antibacterial activity against Escherichia coli BL21(DE3) expressing delta-tolC gene assessed as inhibition of bacterial growth; format: functional, organism-based
Outline: (§2)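 IC50 from bacterial cultures grown in LB medium without drug or with drug across a range of concentrations, reported in μM. Three independent experiments, each with two replicates, given as mean±SD.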

Escherichia coli [16] = experiment: Antibacterial activity against Escherichia coli Rosetta(DE3) containing rare tRNA genes and chloramphenicol resistant gene in pLysS plasmid assessed as inhibition of bacterial growth; format: functional, organism-based; outline: as §2

For NCCCCNC(=O)CCC(=O)N[C@H](CO)[C@H](O)c1ccc([N+](=O)[O-])cc1, the Ki [1] was 0.9 µM.
With COc1cccc(OC)c1C(=O)N[C@@H]1C(=O)N2[C@@H]1SC(C)(C)[C@@H]2C(=O)O the “growth inhibition (GI)” value (Staphylococcus aureus [2]) was “inactive”, the “growth inhibition (GI)” value (Staphylococcus aureus [3]) was “inactive” and the “growth inhibition (GI)” value (Staphylococcus aureus [4]) was “inactive”.
With Cc1onc(-c2ccccc2)c1C(=O)N[C@@H]1C(=O)N2[C@@H]1SC(C)(C)[C@@H]2C(=O)O the “growth inhibition (GI)” value (Staphylococcus aureus [2]) was “inactive”, the “growth inhibition (GI)” value (Staphylococcus aureus [3]) was “inactive” and the “growth inhibition (GI)” value (Staphylococcus aureus [4]) was “inactive”.
For NCCCCN(CCCN)C(=O)CCC(=O)N[C@H](CO)[C@H](O)c1ccc([N+](=O)[O-])cc1 [listing 1 of 2 here], the “growth inhibition (GI)” value (Staphylococcus aureus [5]) was “inactive”, the “growth inhibition (GI)” value (Staphylococcus aureus [6]) was “inactive” and the “growth inhibition (GI)” value (Staphylococcus aureus [7]) was “inactive”. For the same molecule, the “growth inhibition (GI)” value (Escherichia coli [8]) was “inactive”, the “growth inhibition (GI)” value (Escherichia coli [9]) was “inactive” and the “growth inhibition (GI)” value (Escherichia coli [10]) was “inactive”.
For NCCCNCCCCNCCCNC(=O)CCC(=O)N[C@H](CO)[C@H](O)c1ccc([N+](=O)[O-])cc1 [listing 1 of 2 here], the IC50 (Staphylococcus aureus [2]) was > 200 µM, the IC50 (Staphylococcus aureus [3]) was > 200 µM and the IC50 (Staphylococcus aureus [4]) was > 200 µM. For the same molecule, the IC50 (Staphylococcus aureus [11]) was 45.3 µM, the IC50 (Escherichia coli [12]) was > 100 µM and the IC50 (Escherichia coli [13]) was > 100 µM. For the same molecule, the IC50 (Escherichia coli [14]) was > 100 µM, the IC50 (Escherichia coli [15]) was > 100 µM and the IC50 (Escherichia coli [16]) was > 200 µM.
In the case of GENTAMICIN, the “growth inhibition (GI)” value (Staphylococcus aureus [2]) is reported as “inactive”, the “growth inhibition (GI)” value (Staphylococcus aureus [3]) is reported as “Active” and the “growth inhibition (GI)” value (Staphylococcus aureus [4]) is reported as “inactive”.
With NCCCCNC(=O)c1ccccc1C(=O)N[C@H](CO)[C@H](O)c1ccc([N+](=O)[O-])cc1 the IC50 (Staphylococcus aureus [2]) was > 200 µM, the IC50 (Staphylococcus aureus [3]) was > 200 µM and the IC50 (Staphylococcus aureus [4]) was > 200 µM. The IC50 (Escherichia coli [13]) was > 200 µM, the IC50 (Escherichia coli [15]) was > 200 µM and the IC50 (Escherichia coli [16]) was > 200 µM.
For CC(=O)O[C@H]1C[C@@]2(C)[C@@H](C[C@@H](O)[C@H]3[C@@]4(C)CC[C@@H](O)[C@@H](C)[C@@H]4CC[C@@]32C)/C1=C(\CCC=C(C)C)C(=O)O, the “growth inhibition (GI)” value (Staphylococcus aureus [2]) was “inactive”, the “growth inhibition (GI)” value (Staphylococcus aureus [3]) was “inactive” and the “growth inhibition (GI)” value (Staphylococcus aureus [4]) was “inactive”.
In the case of CN[C@H](CC(C)C)C(=O)N[C@H]1C(=O)N[C@@H](CC(N)=O)C(=O)N[C@H]2C(=O)N[C@H]3C(=O)N[C@H](C(=O)N[C@H](C(=O)O)c4cc(O)cc(O)c4-c4cc3ccc4O)[C@H](O)c3ccc(c(Cl)c3)Oc3cc2cc(c3O[C@@H]2O[C@H](CO)[C@@H](O)[C@H](O)[C@H]2O[C@H]2C[C@](C)(N)[C@H](O)[C@H](C)O2)Oc2ccc(cc2Cl)[C@H]1O, the “growth inhibition (GI)” value (Staphylococcus aureus [2]) is reported as “Active”, the “growth inhibition (GI)” value (Staphylococcus aureus [3]) is reported as “Active” and the “growth inhibition (GI)” value (Staphylococcus aureus [4]) is reported as “Active”.
Work on NCCCN(CCCCN(Cc1ccccc1)Cc1ccccc1)C(=O)CCC(=O)N[C@H](CO)[C@H](O)c1ccc([N+](=O)[O-])cc1 yielded a Ki [1] of 0.28 µM.
With CCCCCCCCCC(=O)N[C@@H](Cc1c[nH]c2ccccc12)C(=O)N[C@H](CC(N)=O)C(=O)N[C@@H](CC(=O)O)C(=O)N[C@@H]1C(=O)NCC(=O)N[C@@H](CCCN)C(=O)N[C@@H](CC(=O)O)C(=O)N[C@H](C)C(=O)N[C@@H](CC(=O)O)C(=O)NCC(=O)N[C@H](CO)C(=O)N[C@@H]([C@H](C)CC(=O)O)C(=O)N[C@@H](CC(=O)c2ccccc2N)C(=O)O[C@@H]1C the “growth inhibition (GI)” value (Staphylococcus aureus [2]) was “Active”, the “growth inhibition (GI)” value (Staphylococcus aureus [3]) was “Active” and the “growth inhibition (GI)” value (Staphylococcus aureus [4]) was “Active”.
For NCCCNCCCCNCCCNC(=O)CCC(=O)N[C@H](CO)[C@H](O)c1ccc([N+](=O)[O-])cc1 [listing 2 of 2 here], the “growth inhibition (GI)” value (Staphylococcus aureus [5]) was “inactive”, the “growth inhibition (GI)” value (Staphylococcus aureus [6]) was “inactive” and the “growth inhibition (GI)” value (Staphylococcus aureus [7]) was “inactive”. The “growth inhibition (GI)” value (Escherichia coli [8]) was “inactive”, the “growth inhibition (GI)” value (Escherichia coli [9]) was “inactive” and the “growth inhibition (GI)” value (Escherichia coli [10]) was “inactive”.
For CCC[C@@H]1C[C@@H](C(=O)N[C@@H]([C@H]2O[C@H](SC)[C@H](O)[C@@H](O)[C@H]2O)[C@H](C)Cl)N(C)C1, the “growth inhibition (GI)” value (Staphylococcus aureus [2]) was “inactive”, the “growth inhibition (GI)” value (Staphylococcus aureus [3]) was “inactive” and the “growth inhibition (GI)” value (Staphylococcus aureus [4]) was “Active”.
With NCCCCN(CCCN)C(=O)CCC(=O)N[C@H](CO)[C@H](O)c1ccc([N+](=O)[O-])cc1 [listing 2 of 2 here] the Ki [1] was 1.2 µM.
